Source: ChEMBL document CHEMBL2062435, “Synthesis and in vitro antibacterial activity of gemifloxacin derivatives containing a substituted benzyloxime moiety” (2012)

Test system: Pseudomonas aeruginosa
Test: Antimicrobial activity against extended spectrum beta-lactamases-producing Pseudomonas aeruginosa 10-5 after 18-24 hrs by two-fold serial dilution method
Type: functional
In short: (§1)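 Agar-medium twofold serial dilution against Gram-positive and Gram-negative strains; MIC taken as the lowest compound concentration giving complete inhibition of bacterial growth after incubation at 35 °C for 18-24 h.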

SMILES	MIC
C[C@H]1COc2c(N3CCN(C)CC3)c(F)cc3c(=O)c(C(=O)O)cn1c23.C[C@H]1COc2c(N3CCN(C)CC3)c(F)cc3c(=O)c(C(=O)O)cn1c23.O [LEVOFLOXACIN]	0.25 µg/mL

Test system: Staphylococcus aureus
Test: Antimicrobial activity against extended spectrum beta-lactamases-producing methicillin-resistant Staphylococcus aureus 10-15 after 18-24 hrs by two-fold serial dilution method
Type: functional
In short: (§2)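 Agar twofold serial dilution MIC against clinical isolates. MIC was taken as the lowest concentration giving complete inhibition of bacterial growth after incubation at 35 °C for 18-24 h.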

SMILES	MIC
C[C@H]1COc2c(N3CCN(C)CC3)c(F)cc3c(=O)c(C(=O)O)cn1c23.C[C@H]1COc2c(N3CCN(C)CC3)c(F)cc3c(=O)c(C(=O)O)cn1c23.O [LEVOFLOXACIN]	16 µg/mL

Test system: Escherichia coli
Test: Antimicrobial activity against extended spectrum beta-lactamases-producing Escherichia coli 10-3 after 18-24 hrs by two-fold serial dilution method
Type: functional
In short: as §1

SMILES	MIC
C[C@H]1COc2c(N3CCN(C)CC3)c(F)cc3c(=O)c(C(=O)O)cn1c23.C[C@H]1COc2c(N3CCN(C)CC3)c(F)cc3c(=O)c(C(=O)O)cn1c23.O [LEVOFLOXACIN]	8 µg/mL

Test system: Staphylococcus epidermidis
Test: Antimicrobial activity against extended spectrum beta-lactamases-producing methicillin-sensitive Staphylococcus epidermidis 10-13 after 18-24 hrs by two-fold serial dilution method
Type: functional
In short: as §1

SMILES	MIC
C[C@H]1COc2c(N3CCN(C)CC3)c(F)cc3c(=O)c(C(=O)O)cn1c23.C[C@H]1COc2c(N3CCN(C)CC3)c(F)cc3c(=O)c(C(=O)O)cn1c23.O [LEVOFLOXACIN]	4 µg/mL

Test system: Escherichia coli
Test: Antimicrobial activity against Escherichia coli 10-1 after 18-24 hrs by two-fold serial dilution method
Type: functional
In short: as §1

SMILES	MIC
C[C@H]1COc2c(N3CCN(C)CC3)c(F)cc3c(=O)c(C(=O)O)cn1c23.C[C@H]1COc2c(N3CCN(C)CC3)c(F)cc3c(=O)c(C(=O)O)cn1c23.O [LEVOFLOXACIN]	4 µg/mL

Test system: Enterococcus faecium
Test: Antimicrobial activity against Enterococcus faecium 10-9 after 18-24 hrs by two-fold serial dilution method
Type: functional
In short: as §1

SMILES	MIC
C[C@H]1COc2c(N3CCN(C)CC3)c(F)cc3c(=O)c(C(=O)O)cn1c23.C[C@H]1COc2c(N3CCN(C)CC3)c(F)cc3c(=O)c(C(=O)O)cn1c23.O [LEVOFLOXACIN]	32 µg/mL

Test system: Staphylococcus aureus
Test: Antimicrobial activity against extended spectrum beta-lactamases-producing methicillin-resistant Staphylococcus aureus 10-11 after 18-24 hrs by two-fold serial dilution method
Type: functional
In short: as §2

SMILES	MIC
C[C@H]1COc2c(N3CCN(C)CC3)c(F)cc3c(=O)c(C(=O)O)cn1c23.C[C@H]1COc2c(N3CCN(C)CC3)c(F)cc3c(=O)c(C(=O)O)cn1c23.O [LEVOFLOXACIN]	32 µg/mL

Test system: Klebsiella pneumoniae
Test: Antimicrobial activity against extended spectrum beta-lactamases-producing Klebsiella pneumoniae 10-2 after 18-24 hrs by two-fold serial dilution method
Type: functional
In short: as §1

SMILES	MIC
C[C@H]1COc2c(N3CCN(C)CC3)c(F)cc3c(=O)c(C(=O)O)cn1c23.C[C@H]1COc2c(N3CCN(C)CC3)c(F)cc3c(=O)c(C(=O)O)cn1c23.O [LEVOFLOXACIN]	8 µg/mL

Test system: Staphylococcus epidermidis
Test: Antimicrobial activity against extended spectrum beta-lactamases-producing methicillin-resistant Staphylococcus epidermidis 10-13 after 18-24 hrs by two-fold serial dilution method
Type: functional
In short: as §2

SMILES	MIC
C[C@H]1COc2c(N3CCN(C)CC3)c(F)cc3c(=O)c(C(=O)O)cn1c23.C[C@H]1COc2c(N3CCN(C)CC3)c(F)cc3c(=O)c(C(=O)O)cn1c23.O [LEVOFLOXACIN]	4 µg/mL

Test system: Escherichia coli
Test: Antimicrobial activity against Escherichia coli ATCC 25922 after 18-24 hrs by two-fold serial dilution method
Type: functional
In short: as §1

SMILES	MIC
C[C@H]1COc2c(N3CCN(C)CC3)c(F)cc3c(=O)c(C(=O)O)cn1c23.C[C@H]1COc2c(N3CCN(C)CC3)c(F)cc3c(=O)c(C(=O)O)cn1c23.O [LEVOFLOXACIN]	< 0.008 µg/mL

Test system: Enterococcus faecalis
Test: Antimicrobial activity against Enterococcus faecalis 10-6 after 18-24 hrs by two-fold serial dilution method
Type: functional
In short: as §1

SMILES	MIC
C[C@H]1COc2c(N3CCN(C)CC3)c(F)cc3c(=O)c(C(=O)O)cn1c23.C[C@H]1COc2c(N3CCN(C)CC3)c(F)cc3c(=O)c(C(=O)O)cn1c23.O [LEVOFLOXACIN]	64 µg/mL

Test system: Pseudomonas aeruginosa
Test: Antimicrobial activity against Pseudomonas aeruginosa 10-12 after 18-24 hrs by two-fold serial dilution method
Type: functional
In short: as §1

SMILES	MIC
C[C@H]1COc2c(N3CCN(C)CC3)c(F)cc3c(=O)c(C(=O)O)cn1c23.C[C@H]1COc2c(N3CCN(C)CC3)c(F)cc3c(=O)c(C(=O)O)cn1c23.O [LEVOFLOXACIN]	0.25 µg/mL

Test system: Pseudomonas aeruginosa
Test: Antimicrobial activity against extended spectrum beta-lactamases-producing Pseudomonas aeruginosa 10-20 after 18-24 hrs by two-fold serial dilution method
Type: functional
In short: as §1

SMILES	MIC
C[C@H]1COc2c(N3CCN(C)CC3)c(F)cc3c(=O)c(C(=O)O)cn1c23.C[C@H]1COc2c(N3CCN(C)CC3)c(F)cc3c(=O)c(C(=O)O)cn1c23.O [LEVOFLOXACIN]	0.25 µg/mL

Test system: Escherichia coli
Test: Antimicrobial activity against Escherichia coli 10-3 after 18-24 hrs by two-fold serial dilution method
Type: functional
In short: as §1

SMILES	MIC
C[C@H]1COc2c(N3CCN(C)CC3)c(F)cc3c(=O)c(C(=O)O)cn1c23.C[C@H]1COc2c(N3CCN(C)CC3)c(F)cc3c(=O)c(C(=O)O)cn1c23.O [LEVOFLOXACIN]	4 µg/mL

Test system: Klebsiella pneumoniae
Test: Antimicrobial activity against Klebsiella pneumoniae 10-4 after 18-24 hrs by two-fold serial dilution method
Type: functional
In short: as §1

SMILES	MIC
C[C@H]1COc2c(N3CCN(C)CC3)c(F)cc3c(=O)c(C(=O)O)cn1c23.C[C@H]1COc2c(N3CCN(C)CC3)c(F)cc3c(=O)c(C(=O)O)cn1c23.O [LEVOFLOXACIN]	32 µg/mL
